Source: ChEMBL document CHEMBL3826877, “Fatty Acid Amide Hydrolase (FAAH), Acetylcholinesterase (AChE), and Butyrylcholinesterase (BuChE): Networked Targets for the Development of Carbamates as Potential Anti-Alzheimer's Disease Agents” (J Med Chem, 2016)

What was measured:
[1] = tested on: Homo sapiens; assay: Binding affinity to AChE in human assessed as enzyme reactivation half life at 1.5 mg/kg, iv dosed over 60 mins infusion; format: functional, organism-based
[2] = target: T1, Acetylcholinesterase (Homo sapiens, UniProt P22303); assay: Inhibition of recombinant human AChE expressed in HEK293 cells using acetylthiocholine iodide as substrate preincubated for 120 mins followed by substrate addition by Ellman's method
Summary of the method: (§1)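 Ellman assay at 37 °C in 0.1 M phosphate pH 8.0 with 340 µM DTNB, 0.02 U/mL enzyme and 550 µM thiocholine substrate. Enzyme and inhibitor preincubated before substrate: AChE 120 min (one compound 60 min), BuChE 15 or 20 min depending on N-substituent. Non-enzymatic blanks run. […] IC50 by linear regression of % inhibition vs log concentration. Mean of 2-3 independent runs in duplicate.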

[3] = target: T2, Fatty-acid amide hydrolase 1 (Rattus norvegicus, UniProt P97612); assay: Inhibition of FAAH in rat brain membrane using N-arachidonoyl-[14C]-ethanolamine as substrate preincubated for 20 mins followed by substrate addition measured after 30 mins by scintillation counting method; format: cell membranes
T2 sequence (P97612 whole entry): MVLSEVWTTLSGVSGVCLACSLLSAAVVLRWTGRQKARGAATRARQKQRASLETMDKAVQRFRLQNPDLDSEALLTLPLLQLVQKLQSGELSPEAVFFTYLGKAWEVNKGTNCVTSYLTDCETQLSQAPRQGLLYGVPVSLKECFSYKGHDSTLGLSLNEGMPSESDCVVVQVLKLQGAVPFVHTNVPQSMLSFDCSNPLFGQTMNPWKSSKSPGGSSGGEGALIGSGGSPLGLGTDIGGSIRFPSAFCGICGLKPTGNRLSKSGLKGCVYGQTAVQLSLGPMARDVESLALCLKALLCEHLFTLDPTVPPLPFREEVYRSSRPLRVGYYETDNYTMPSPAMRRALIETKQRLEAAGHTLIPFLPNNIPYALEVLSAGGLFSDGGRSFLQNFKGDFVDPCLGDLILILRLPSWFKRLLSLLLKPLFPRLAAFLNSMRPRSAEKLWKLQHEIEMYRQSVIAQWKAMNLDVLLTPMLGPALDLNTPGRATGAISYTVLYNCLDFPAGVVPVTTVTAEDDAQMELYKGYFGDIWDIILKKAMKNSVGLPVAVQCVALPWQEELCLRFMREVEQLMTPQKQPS
Summary of the method: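 Compound preincubated 20 min at 37 °C with rat brain 10,000 x g membranes (70 µg/sample), then [14C]-AEA (diluted with AEA) added in 50 mM Tris-HCl pH 9.00-10.00, 37 °C, 30 min. [14C]-ethanolamine counted by scintillation after CHCl3/MeOH 1:1 extraction.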

[4] = target: T2, Fatty-acid amide hydrolase 1; assay: Inhibition of FAAH in rat brain membrane using N-arachidonoyl-[14C]-ethanolamine as substrate incubated for 30 mins by scintillation counting method; format: cell membranes
Summary of the method: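 Rat brain 10,000 x g membrane fraction (70 µg/sample) co-incubated with compound and [14C]-AEA diluted with unlabelled AEA in 50 mM Tris-HCl, pH 9.00-10.00, 37 °C, 30 min. Released [14C]-ethanolamine measured by scintillation of the aqueous phase after CHCl3/MeOH 1:1 extraction.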

[5] = target: T3, Cholinesterase (Homo sapiens, UniProt P06276); assay: Inhibition of human serum BuChE using butyrylthiocholine iodide as substrate preincubated for 15 mins followed by substrate addition by Ellman's method; summary of the method: as §1
[6] = target: T1, Acetylcholinesterase; assay: Inhibition of recombinant human AChE expressed in HEK293 cells assessed as enzyme carbamoylation using acetylthiocholine iodide as substrate preincubated with enzyme followed by substrate addition by Ellman's method; details: TDE = time-dependent effect
[7] = target: T3, Cholinesterase; assay: Inhibition of human serum BuChE assessed as enzyme carbamoylation using butyrylthiocholine iodide as substrate preincubated with enzyme followed by substrate addition by Ellman's method; details: TDE = time-dependent effect
[8] = target: T3, Cholinesterase; assay: Inhibition of human serum BuChE using butyrylthiocholine iodide as substrate preincubated for 20 mins followed by substrate addition by Ellman's method; summary of the method: as §1
[9] = target: T1, Acetylcholinesterase; assay: Inhibition of recombinant human AChE expressed in HEK293 cells using acetylthiocholine iodide as substrate preincubated for 60 mins followed by substrate addition by Ellman's method; summary of the method: as §1
[10] = target: T1, Acetylcholinesterase; assay: Inhibition of recombinant human AChE expressed in HEK293 cells assessed as pseudo-first order rate constant for enzyme carbamoylation using acetylthiocholine iodide as substrate preincubated for 15 to 120 mins followed by substrate addition by Ellman's method
Summary of the method: (§2)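 Stopped-time assay at pH 8.0, 37 °C, five inhibitor concentrations. AChE: 16.7-167.5 nM, residual activity read at 15, 30, 60, 90 and 120 min. BuChE: 0.46-4.58 nM, read at […], 2, 5, 10, 15 and 30 min. Activities corrected against an uninhibited control at each time. R = R0·exp(−kobs·t)+R∞ fitted to give kobs. k3 obtained from a double-reciprocal plot of kobs vs [I].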

[11] = target: T3, Cholinesterase; assay: Inhibition of human serum BuChE assessed as pseudo-first order rate constant for enzyme carbamoylation using butyrylthiocholine iodide as substrate preincubated for 2 to 30 mins followed by substrate addition by Ellman's method; summary of the method: as §2
[12] = tested on: SH-SY5Y; assay: Cytotoxicity against human SH-SY5Y assessed as reduction in cell viability at 1 to 50 uM after 24 hrs by MTT assay; format: cell-based
Summary of the method: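 SH-SY5Y neuroblastoma cells grown in DMEM with 2 mM L-glutamine, penicillin/streptomycin and 10% FBS. Cells seeded and cultured overnight at 37°C, 5% CO2. Compounds in DMSO (final under 0.1%) added for 24 h. MTT 0.5 mg/mL added for 3 h, formazan taken up in isopropanol, absorbance read at 620 nm. Viability given relative to vehicle. Three independent experiments in quadruplicate.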

[13] = target: T2, Fatty-acid amide hydrolase 1; assay: Inhibition of FAAH in rat brain membrane at pH 9 using N-arachidonoyl-[14C]-ethanolamine as substrate preincubated for 10 mins followed by substrate addition measured after 30 mins by scintillation counting method; format: cell membranes
Summary of the method: (§3)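 Rat brain 10,000 x g membrane fraction (70 µg/sample) in 50 mM Tris-HCl at pH 9.0 or 7.4, preincubated 10 min with compound. [14C]-AEA diluted with AEA then added, reaction run at 37 °C. [14C]-ethanolamine in the aqueous phase after CHCl3/MeOH 1:1 extraction counted by scintillation.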

[14] = target: T2, Fatty-acid amide hydrolase 1; assay: Inhibition of FAAH in rat brain membrane at pH 7.4 using N-arachidonoyl-[14C]-ethanolamine as substrate preincubated for 10 mins followed by substrate addition measured after 30 mins by scintillation counting method; format: cell membranes; summary of the method: as §3

T1 sequence (P22303 whole entry): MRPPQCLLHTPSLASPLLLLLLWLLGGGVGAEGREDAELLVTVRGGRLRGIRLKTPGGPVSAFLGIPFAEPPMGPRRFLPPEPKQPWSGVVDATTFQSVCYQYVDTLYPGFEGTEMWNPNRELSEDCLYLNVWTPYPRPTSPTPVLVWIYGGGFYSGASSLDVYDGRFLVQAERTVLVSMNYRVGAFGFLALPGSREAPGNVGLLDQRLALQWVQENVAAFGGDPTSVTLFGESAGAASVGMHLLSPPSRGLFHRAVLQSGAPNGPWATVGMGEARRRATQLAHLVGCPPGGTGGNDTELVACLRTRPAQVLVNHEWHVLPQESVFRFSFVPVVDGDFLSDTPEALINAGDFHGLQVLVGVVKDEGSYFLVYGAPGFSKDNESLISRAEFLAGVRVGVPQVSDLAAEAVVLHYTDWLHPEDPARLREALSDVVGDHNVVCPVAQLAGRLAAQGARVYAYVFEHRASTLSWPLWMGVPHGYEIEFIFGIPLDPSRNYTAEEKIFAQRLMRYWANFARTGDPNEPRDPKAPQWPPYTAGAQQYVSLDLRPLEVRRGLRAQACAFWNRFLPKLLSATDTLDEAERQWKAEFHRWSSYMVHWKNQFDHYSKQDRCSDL
T3 sequence (P06276 whole entry): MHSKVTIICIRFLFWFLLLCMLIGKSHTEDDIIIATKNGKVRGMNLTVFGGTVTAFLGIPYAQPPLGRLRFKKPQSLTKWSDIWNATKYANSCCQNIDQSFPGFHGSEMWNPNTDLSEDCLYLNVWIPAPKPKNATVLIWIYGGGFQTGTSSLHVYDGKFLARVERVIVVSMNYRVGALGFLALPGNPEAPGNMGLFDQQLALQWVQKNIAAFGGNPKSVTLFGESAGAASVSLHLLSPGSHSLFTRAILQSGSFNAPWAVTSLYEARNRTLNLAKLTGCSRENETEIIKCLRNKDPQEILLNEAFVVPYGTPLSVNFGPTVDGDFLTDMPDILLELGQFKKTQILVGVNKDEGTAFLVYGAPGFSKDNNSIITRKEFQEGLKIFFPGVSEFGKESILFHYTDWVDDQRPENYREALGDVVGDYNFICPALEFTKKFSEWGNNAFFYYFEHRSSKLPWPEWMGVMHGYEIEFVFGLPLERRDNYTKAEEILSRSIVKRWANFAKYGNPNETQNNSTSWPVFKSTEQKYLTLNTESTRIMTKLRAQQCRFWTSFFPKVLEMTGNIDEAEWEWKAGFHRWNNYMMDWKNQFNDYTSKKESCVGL

## CNC(=O)Oc1ccc2c(c1)[C@]1(C)CCN(C)[C@@H]1N2C
[1]
  T1/2: 30 min

## CN(CCCOc1ccc2ccc(=O)oc2c1)Cc1cccc(OC(=O)NCCCCCCc2ccccc2)c1
[2]
  IC50: 109 nM
[3]
  IC50: 530 nM
[4]
  IC50: 1790 nM
[5]
  IC50: 2.85 nM
[6]
  inhibition: tde
[7]
  inhibition: tde

## COc1ccc(-c2cc3ccc(OCCCN(C)Cc4cccc(OC(=O)NCCCCCc5ccccc5)c4)cc3oc2=O)cc1
[2]
  IC50: 312 nM
[3]
  IC50: 322 nM
[4]
  IC50: 2330 nM
[5]
  IC50: 1.3 nM
[6]
  inhibition: tde
[7]
  inhibition: tde

## O=C(NCCCCCc1ccccc1)Oc1cccc(-n2cc(COc3ccc4ccc(=O)oc4c3)nn2)c1
[2]
  IC50: 1170 nM
[3]
  IC50: 44.7 nM
[4]
  IC50: 209 nM
[5]
  IC50: 15.2 nM

## CN(CCCOc1ccc2c(c1)oc(=O)c1ccccc12)Cc1cccc(OC(=O)NCCCCCc2ccccc2)c1
[2]
  IC50: 390 nM
[3]
  IC50: 312 nM
[4]
  IC50: 1830 nM
[5]
  IC50: 1.19 nM
[6]
  inhibition: tde
[7]
  inhibition: tde

## O=C(NCCCCCc1ccccc1)Oc1ccc(Cn2cc(COc3ccc4ccc(=O)oc4c3)nn2)cc1
[2]
  IC50: 255 nM
[3]
  IC50: 28.5 nM
[4]
  IC50: 113 nM
[5]
  IC50: 1.17 nM

## CCCCCCCNC(=O)Oc1cccc(CN(C)CCCCCOc2ccc3ccc(=O)oc3c2)c1
[2]
  IC50: 11.3 nM
[3]
  IC50: 242 nM
[4]
  IC50: 1290 nM
[8]
  IC50: 0.79 nM
[6]
  inhibition: tde
[7]
  inhibition: tde

## CCCCCCc1ccc(NC(=O)Oc2cccc(CN(C)CCCOc3ccc4ccc(=O)oc4c3)c2)cc1
[3]
  IC50: > 50000 nM
[4]
  IC50: > 50000 nM
[5]
  IC50: 32.1 nM
[9]
  IC50: 3800 nM
[6]
  inhibition: tde
[7]
  inhibition: tde
[10]
  K: 0.203 min⁻¹
[11]
  K: 0.461 min⁻¹

## CCCCCCCNC(=O)Oc1cccc(-n2cc(COc3ccc4ccc(=O)oc4c3)nn2)c1
[2]
  IC50: 702 nM
[3]
  IC50: 15.7 nM
[4]
  IC50: 61.9 nM
[8]
  IC50: 71.2 nM
[12]
  Activity: Non-toxic

## CN(CCCOc1ccc2ccc(=O)oc2c1)Cc1cccc(OC(=O)NCCCCCc2ccccc2)c1
[13]
  IC50: 183 nM
[14]
  IC50: 4100 nM
[12]
  Activity: Non-toxic
[6]
  inhibition: tde
[7]
  inhibition: tde

## CCCCCCCNC(=O)Oc1cccc(CN(C)CCCOc2ccc3c(=O)c4cccnc4oc3c2)c1
[2]
  IC50: 13 nM
[3]
  IC50: 202 nM
[4]
  IC50: 3130 nM
[8]
  IC50: 0.69 nM
[6]
  inhibition: tde
[7]
  inhibition: tde

## CN(CCCCCOc1ccc2ccc(=O)oc2c1)Cc1cccc(OC(=O)NCCCCCc2ccccc2)c1
[2]
  IC50: 88.1 nM
[3]
  IC50: 120 nM
[4]
  IC50: 798 nM
[5]
  IC50: 1.23 nM
[6]
  inhibition: tde
[7]
  inhibition: tde

## CCCCCCCNC(=O)Oc1cccc(CN(C)CCCCCOc2ccc3c(c2)Oc2ncccc2C3)c1
[2]
  IC50: 6.92 nM
[3]
  IC50: 178 nM
[4]
  IC50: 2180 nM
[8]
  IC50: 0.53 nM
[6]
  inhibition: tde
[7]
  inhibition: tde

## CN(CCCOc1ccc2cc(-c3ccccc3)c(=O)oc2c1)Cc1cccc(OC(=O)NCCCCCc2ccccc2)c1
[2]
  IC50: 125 nM
[3]
  IC50: 250 nM
[4]
  IC50: 1850 nM
[5]
  IC50: 2.06 nM
[6]
  inhibition: tde
[7]
  inhibition: tde
